Experiments:
[1] = molecular target: T1, Metabotropic glutamate receptor 1 (Homo sapiens, UniProt Q13255); assay: Positive allosteric modulation of human mGlu1 receptor in HEK293 cells assessed as potentiation of glutamate-induced calcium mobiliztion by Fluo-4AM dye based fluorescence analysis; assay type: functional, cell-based; conditions: read-out: EC50
Target sequence in this assay (Q13255 whole entry): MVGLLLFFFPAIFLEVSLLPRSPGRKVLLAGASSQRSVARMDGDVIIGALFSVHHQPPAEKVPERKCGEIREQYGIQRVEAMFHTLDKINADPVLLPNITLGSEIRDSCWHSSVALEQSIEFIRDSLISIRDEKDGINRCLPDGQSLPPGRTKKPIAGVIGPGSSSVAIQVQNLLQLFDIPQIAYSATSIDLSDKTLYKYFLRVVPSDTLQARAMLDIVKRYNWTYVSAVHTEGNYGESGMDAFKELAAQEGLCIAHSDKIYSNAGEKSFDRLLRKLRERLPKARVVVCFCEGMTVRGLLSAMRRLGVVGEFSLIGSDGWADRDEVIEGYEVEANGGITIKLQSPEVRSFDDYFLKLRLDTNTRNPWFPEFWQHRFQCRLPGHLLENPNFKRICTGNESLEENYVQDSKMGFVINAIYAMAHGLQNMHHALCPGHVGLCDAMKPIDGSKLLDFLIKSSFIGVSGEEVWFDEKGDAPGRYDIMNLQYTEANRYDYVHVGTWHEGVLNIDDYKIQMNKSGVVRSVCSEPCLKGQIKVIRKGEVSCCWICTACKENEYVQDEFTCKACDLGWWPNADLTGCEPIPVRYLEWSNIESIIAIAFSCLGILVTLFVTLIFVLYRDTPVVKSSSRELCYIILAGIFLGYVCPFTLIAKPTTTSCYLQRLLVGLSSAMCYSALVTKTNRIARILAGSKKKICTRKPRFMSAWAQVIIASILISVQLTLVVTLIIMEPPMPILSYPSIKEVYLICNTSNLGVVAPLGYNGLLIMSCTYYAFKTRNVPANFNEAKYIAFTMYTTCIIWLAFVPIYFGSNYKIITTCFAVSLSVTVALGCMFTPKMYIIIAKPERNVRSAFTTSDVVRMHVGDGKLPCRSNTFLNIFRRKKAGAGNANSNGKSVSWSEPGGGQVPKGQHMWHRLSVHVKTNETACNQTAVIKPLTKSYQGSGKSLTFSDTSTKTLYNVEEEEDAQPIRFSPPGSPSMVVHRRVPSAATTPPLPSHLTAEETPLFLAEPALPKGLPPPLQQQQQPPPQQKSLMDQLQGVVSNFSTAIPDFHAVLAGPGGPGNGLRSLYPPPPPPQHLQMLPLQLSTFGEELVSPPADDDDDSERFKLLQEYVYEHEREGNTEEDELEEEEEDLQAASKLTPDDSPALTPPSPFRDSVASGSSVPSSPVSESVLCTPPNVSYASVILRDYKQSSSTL

[2] = molecular target: Cytochrome P450 2D6 (Homo sapiens, UniProt P10635); assay: Inhibition of CYP2D6 in human liver microsomes by LC-MS/MS analysis; assay type: ADME
[3] = system: Mus musculus; assay: Toxicity in C57BL/6 mouse assessed as seizure activity at 100 mg/kg, ip administered as single dose measured for 3 hrs; assay type: organism-based; conditions: in vivo
How it was run: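 Male C57Bl/6 mice (25−30 g) dosed ip in 10% Tween 80 at 10 mL/kg: the mGlu5 ago-PAM at 1 or 3 mg/kg, the mGlu1 PAMs at 100 mg/kg. Behaviour was monitored continuously for 3 h and scored on a modified Racine scale (0−5).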

[4] = system: Plasma; assay: Metabolic stability in human plasma; assay type: ADME, cell-free
How it was run: (§1)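 Compound incubated at 10 μM in rat or human plasma at 37 °C. Samples taken at 0 and 4 h were analysed by mass spectrometry for parent and metabolites.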

[5] = molecular target: T1, Metabotropic glutamate receptor 1; assay: Agonist activity at human mGlu1 receptor in HEK293 cells assessed as calcium mobilization at 10 uM by Fluo-4AM dye based fluorescence analysis; assay type: functional, cell-based
Target sequence in this assay (Q13255 19-1194 limits assumed): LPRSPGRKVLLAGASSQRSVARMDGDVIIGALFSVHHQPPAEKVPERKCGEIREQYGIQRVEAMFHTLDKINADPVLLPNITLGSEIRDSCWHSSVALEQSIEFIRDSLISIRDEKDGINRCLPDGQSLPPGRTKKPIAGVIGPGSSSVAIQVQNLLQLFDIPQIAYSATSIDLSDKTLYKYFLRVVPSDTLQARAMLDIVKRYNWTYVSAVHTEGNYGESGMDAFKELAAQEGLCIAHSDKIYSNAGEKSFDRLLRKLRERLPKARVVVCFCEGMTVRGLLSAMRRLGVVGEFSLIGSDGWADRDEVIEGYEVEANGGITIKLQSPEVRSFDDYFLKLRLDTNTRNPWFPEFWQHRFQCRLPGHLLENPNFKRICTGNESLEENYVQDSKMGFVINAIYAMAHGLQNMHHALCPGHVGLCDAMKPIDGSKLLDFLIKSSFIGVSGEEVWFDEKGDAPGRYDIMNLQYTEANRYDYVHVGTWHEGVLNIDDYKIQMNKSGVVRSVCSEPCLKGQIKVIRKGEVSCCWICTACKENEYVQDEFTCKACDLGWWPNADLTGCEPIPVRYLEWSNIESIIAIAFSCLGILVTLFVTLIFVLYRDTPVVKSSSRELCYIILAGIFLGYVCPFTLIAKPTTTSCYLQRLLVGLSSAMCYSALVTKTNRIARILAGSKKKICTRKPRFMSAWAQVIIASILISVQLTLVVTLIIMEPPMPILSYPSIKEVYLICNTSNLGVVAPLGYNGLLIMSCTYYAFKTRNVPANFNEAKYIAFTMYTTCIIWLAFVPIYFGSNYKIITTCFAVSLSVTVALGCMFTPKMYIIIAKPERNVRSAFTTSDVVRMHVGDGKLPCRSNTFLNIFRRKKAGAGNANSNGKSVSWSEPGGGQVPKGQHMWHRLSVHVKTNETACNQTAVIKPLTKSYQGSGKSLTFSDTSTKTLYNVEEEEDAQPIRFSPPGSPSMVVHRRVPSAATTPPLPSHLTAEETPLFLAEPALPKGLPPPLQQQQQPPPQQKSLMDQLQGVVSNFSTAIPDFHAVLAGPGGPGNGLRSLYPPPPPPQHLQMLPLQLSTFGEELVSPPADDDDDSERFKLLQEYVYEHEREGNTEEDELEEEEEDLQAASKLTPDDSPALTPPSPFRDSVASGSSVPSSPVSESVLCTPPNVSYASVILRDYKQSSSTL

[6] = molecular target: Cytochrome P450 3A4 (Homo sapiens, UniProt P08684); assay: Inhibition of CYP3A4 in human liver microsomes by LC-MS/MS analysis; assay type: ADME
[7] = molecular target: Metabotropic glutamate receptor 3 (Homo sapiens) (UniProt Q14832); assay: Positive allosteric modulation of mGlu3 receptor (unknown origin) assessed as potentiation of glutamate-induced response by cell-based assay
Chain of Metabotropic glutamate receptor 3 (Homo sapiens) (Q14832 23-879 limits assumed): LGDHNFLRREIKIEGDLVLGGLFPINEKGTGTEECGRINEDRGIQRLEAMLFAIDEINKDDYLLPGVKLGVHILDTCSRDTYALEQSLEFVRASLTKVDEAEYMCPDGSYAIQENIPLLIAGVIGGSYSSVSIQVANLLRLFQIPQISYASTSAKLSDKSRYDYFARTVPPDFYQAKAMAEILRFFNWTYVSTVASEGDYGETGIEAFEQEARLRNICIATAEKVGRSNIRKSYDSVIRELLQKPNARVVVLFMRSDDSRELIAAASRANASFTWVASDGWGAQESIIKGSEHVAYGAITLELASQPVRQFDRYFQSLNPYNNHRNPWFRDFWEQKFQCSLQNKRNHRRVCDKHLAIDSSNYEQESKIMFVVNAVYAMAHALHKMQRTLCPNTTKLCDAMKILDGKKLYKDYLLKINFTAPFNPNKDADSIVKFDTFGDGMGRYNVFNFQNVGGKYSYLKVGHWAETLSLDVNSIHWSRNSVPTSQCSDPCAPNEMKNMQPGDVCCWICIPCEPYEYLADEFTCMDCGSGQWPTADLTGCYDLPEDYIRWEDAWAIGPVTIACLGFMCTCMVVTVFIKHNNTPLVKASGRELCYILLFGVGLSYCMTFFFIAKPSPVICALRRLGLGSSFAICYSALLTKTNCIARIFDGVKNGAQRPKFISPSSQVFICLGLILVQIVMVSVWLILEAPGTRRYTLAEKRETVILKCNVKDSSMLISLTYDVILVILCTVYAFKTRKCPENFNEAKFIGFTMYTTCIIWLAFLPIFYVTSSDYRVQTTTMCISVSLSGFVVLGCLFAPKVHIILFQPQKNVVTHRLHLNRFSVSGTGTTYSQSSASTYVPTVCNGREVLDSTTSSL
How it was run: (§2)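 Selectivity counterscreen at the other mGlu subtypes using the standard fold-shift paradigm. Compound was tested at 10 μM against the glutamate concentration-response curve, and the shift of that curve was read.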

[8] = Ratio of drug level in brain to plasma of Sprague-Dawley rat at 0.2 mg/kg, iv after 0.25 hrs by LC-MS/MS analysis; conditions: read-out: BPR
[9] = Plasma clearance in Sprague-Dawley rat at 0.2 mg/kg, iv by LC-MS/MS analysis
[10] = Intrinsic clearance in human liver microsomes at 1 uM by LC-MS/MS analysis; assay type: ADME; conditions: read-out: CLH
[11] = molecular target: T1, Metabotropic glutamate receptor 1; assay: Positive allosteric modulation of human mGlu1 receptor in HEK293 cells assessed as potentiation of glutamate-induced calcium mobiliztion by Fluo-4AM dye based fluorescence analysis relative to glutamate; assay type: functional, cell-based
Target sequence in this assay (Q13255 19-1194 limits assumed): as the sequence (Q13255 19-1194 limits assumed) above

[12] = molecular target: Metabotropic glutamate receptor 1 (Rattus norvegicus) (UniProt P23385); assay: Positive allosteric modulation of rat mGlu1 receptor assessed as potentiation of glutamate-induced calcium mobiliztion by cell based assay relative to glutamate; assay type: functional
How it was run: (§3)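 Rat mGlu1 WT calcium mobilization concentration-response curves. EC50 and % Glu Max were derived from the curves.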

[13] = system: Plasma; assay: Fraction unbound in rat plasma; assay type: ADME, cell-free
[14] = molecular target: Metabotropic glutamate receptor 7 (Homo sapiens) (UniProt Q14831); assay: Positive allosteric modulation of mGlu7 receptor (unknown origin) assessed as potentiation of glutamate-induced response by cell-based assay; how it was run: as §2
[15] = molecular target: Metabotropic glutamate receptor 6 (Homo sapiens) (UniProt O15303); assay: Positive allosteric modulation of mGlu6 receptor (unknown origin) assessed as potentiation of glutamate-induced response by cell-based assay; how it was run: as §2
Chain of Metabotropic glutamate receptor 6 (Homo sapiens) (O15303 whole entry): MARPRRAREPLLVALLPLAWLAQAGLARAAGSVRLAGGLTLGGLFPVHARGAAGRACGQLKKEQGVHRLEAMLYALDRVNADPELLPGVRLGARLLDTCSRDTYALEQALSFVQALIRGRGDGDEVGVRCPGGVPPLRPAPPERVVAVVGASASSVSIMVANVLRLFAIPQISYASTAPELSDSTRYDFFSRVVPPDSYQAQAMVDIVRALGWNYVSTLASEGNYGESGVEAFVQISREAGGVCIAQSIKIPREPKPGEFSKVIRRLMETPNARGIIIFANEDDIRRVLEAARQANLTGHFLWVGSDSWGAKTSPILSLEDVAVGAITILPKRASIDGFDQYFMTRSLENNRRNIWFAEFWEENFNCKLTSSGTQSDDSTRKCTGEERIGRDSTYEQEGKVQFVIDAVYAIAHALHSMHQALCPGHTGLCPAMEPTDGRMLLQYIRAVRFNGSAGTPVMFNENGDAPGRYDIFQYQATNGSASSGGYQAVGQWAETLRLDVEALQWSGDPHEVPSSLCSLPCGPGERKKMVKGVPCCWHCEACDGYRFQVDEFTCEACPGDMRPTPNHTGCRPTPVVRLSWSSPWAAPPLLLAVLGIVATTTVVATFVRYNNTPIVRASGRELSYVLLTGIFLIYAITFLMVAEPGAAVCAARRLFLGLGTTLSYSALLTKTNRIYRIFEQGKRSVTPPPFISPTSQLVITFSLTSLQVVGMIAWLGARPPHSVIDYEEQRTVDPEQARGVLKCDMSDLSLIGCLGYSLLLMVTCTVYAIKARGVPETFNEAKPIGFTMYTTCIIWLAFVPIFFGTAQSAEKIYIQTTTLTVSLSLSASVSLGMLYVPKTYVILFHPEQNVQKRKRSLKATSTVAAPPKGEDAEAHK

[16] = molecular target: Metabotropic glutamate receptor 2 (Homo sapiens) (UniProt Q14416); assay: Positive allosteric modulation of mGlu2 receptor (unknown origin) assessed as potentiation of glutamate-induced response by cell-based assay; how it was run: as §2
[17] = system: Brain; assay: Drug concentration in C57BL/6 mouse brain at 100 mg/kg, ip administered as single dose; assay type: ADME, organism-based; conditions: in vivo, read-out: Drug uptake
[18] = Plasma concentration in Sprague-Dawley rat at 0.2 mg/kg, iv after 0.25 hrs by LC-MS/MS analysis
[19] = Mean residence time in Sprague-Dawley rat at 0.2 mg/kg, iv by LC-MS/MS analysis; conditions: in vivo
[20] = molecular target: Cytochrome P450 2C9 (Homo sapiens, UniProt P11712); assay: Inhibition of CYP2C9 in human liver microsomes by LC-MS/MS analysis; assay type: ADME
[21] = molecular target: T2, Metabotropic glutamate receptor 4 (Homo sapiens, UniProt Q14833); assay: Positive allosteric modulation of human mGlu4 receptor assessed as potentiation of glutamate-induced calcium mobiliztion by cell based assay relative to PHCCC
T2 sequence (Q14833 whole entry): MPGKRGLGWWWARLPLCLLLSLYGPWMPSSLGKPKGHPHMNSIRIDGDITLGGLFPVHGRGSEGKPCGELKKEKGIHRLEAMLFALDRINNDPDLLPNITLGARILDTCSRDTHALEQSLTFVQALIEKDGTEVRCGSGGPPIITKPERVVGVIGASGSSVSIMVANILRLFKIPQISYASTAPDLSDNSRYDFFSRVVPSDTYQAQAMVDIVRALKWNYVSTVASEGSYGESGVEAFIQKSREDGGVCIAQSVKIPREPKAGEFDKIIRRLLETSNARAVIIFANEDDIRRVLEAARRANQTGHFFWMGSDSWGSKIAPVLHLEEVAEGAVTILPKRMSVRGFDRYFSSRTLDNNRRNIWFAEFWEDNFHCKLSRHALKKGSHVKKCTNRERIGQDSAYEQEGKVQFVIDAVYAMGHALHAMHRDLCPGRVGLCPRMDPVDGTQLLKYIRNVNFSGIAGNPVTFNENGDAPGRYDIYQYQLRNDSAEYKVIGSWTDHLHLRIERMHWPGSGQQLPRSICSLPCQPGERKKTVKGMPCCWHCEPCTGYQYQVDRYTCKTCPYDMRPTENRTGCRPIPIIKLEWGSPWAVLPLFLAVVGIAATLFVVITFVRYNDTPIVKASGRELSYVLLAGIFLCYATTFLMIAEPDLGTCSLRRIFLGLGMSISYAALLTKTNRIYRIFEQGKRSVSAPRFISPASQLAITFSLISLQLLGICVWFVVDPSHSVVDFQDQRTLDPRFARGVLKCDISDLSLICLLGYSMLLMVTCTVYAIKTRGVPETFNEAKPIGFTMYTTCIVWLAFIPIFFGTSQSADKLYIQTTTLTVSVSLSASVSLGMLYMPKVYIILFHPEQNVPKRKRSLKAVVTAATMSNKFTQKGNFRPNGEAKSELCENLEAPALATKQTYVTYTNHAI

[22] = molecular target: T2, Metabotropic glutamate receptor 4; assay: Positive allosteric modulation of human mGlu4 receptor assessed as potentiation of glutamate-induced calcium mobiliztion by cell based assay; assay type: functional
[23] = molecular target: Metabotropic glutamate receptor 1 (Rattus norvegicus, UniProt P23385); assay: Positive allosteric modulation of rat mGlu1 receptor assessed as potentiation of glutamate-induced calcium mobiliztion by cell based assay; assay type: functional; how it was run: as §3
[24] = Half life in Sprague-Dawley rat at 0.2 mg/kg, iv by LC-MS/MS analysis; conditions: in vivo
[25] = molecular target: T3, Cytochrome P450 1A2 (Homo sapiens, UniProt P05177); assay: Inhibition of CYP1A2 in human liver microsomes by LC-MS/MS analysis; assay type: ADME
T3 sequence (P05177 whole entry): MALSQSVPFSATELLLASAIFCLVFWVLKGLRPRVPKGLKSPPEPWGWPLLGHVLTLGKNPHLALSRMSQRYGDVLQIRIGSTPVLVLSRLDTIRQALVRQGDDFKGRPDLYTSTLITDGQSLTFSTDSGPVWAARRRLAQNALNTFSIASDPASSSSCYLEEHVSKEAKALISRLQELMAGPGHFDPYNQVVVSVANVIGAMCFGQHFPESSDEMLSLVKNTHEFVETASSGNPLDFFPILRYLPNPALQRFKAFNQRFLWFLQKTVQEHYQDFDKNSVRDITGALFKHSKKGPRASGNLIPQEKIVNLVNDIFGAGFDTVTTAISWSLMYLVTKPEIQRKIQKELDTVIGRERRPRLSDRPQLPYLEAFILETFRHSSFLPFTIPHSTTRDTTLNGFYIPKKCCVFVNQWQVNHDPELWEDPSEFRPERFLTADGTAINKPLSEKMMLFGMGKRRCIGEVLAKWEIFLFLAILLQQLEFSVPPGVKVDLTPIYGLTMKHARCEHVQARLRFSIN

[26] = molecular target: T1, Metabotropic glutamate receptor 1; assay: Positive allosteric modulation of human mGlu1 receptor in HEK293 cells assessed as potentiation of glutamate-induced calcium mobiliztion at 10 uM by Fluo-4AM dye based fluorescence analysis; assay type: functional, cell-based
Target sequence in this assay (Q13255 19-1194 limits assumed): as the sequence (Q13255 19-1194 limits assumed) above

[27] = Drug concentration in Sprague-Dawley rat brain at 0.2 mg/kg, iv after 0.25 hrs by LC-MS/MS analysis; conditions: read-out: Drug uptake
[28] = molecular target: Metabotropic glutamate receptor 5 (Homo sapiens) (UniProt P41594); assay: Positive allosteric modulation of mGlu5 receptor (unknown origin) assessed as potentiation of glutamate-induced response by cell-based assay; how it was run: as §2
[29] = molecular target: Metabotropic glutamate receptor 8 (Homo sapiens) (UniProt O00222); assay: Positive allosteric modulation of mGlu8 receptor (unknown origin) assessed as potentiation of glutamate-induced response by cell-based assay; how it was run: as §2
[30] = system: Rattus norvegicus; assay: Volume of distribution at steady state in Sprague-Dawley rat at 0.2 mg/kg, iv by LC-MS/MS analysis; conditions: in vivo
[31] = system: Plasma; assay: Drug level in rat plasma treated with N-(3-chloro-4-(5-chloro-1,3-dioxoisoindolin-2-yl)phenyl)-3-methylfuran-2-carboxamide at 10 uM after 4 hrs by mass spectrometry; assay type: ADME, cell-free; how it was run: as §1
[32] = system: Plasma; assay: Drug level in human plasma treated with N-(3-chloro-4-(5-chloro-1,3-dioxoisoindolin-2-yl)phenyl)-3-methylfuran-2-carboxamide at 10 uM after 4 hrs by mass spectrometry; assay type: ADME, cell-free; how it was run: as §1
[33] = species on record: Homo sapiens; assay: Selectivity index, ratio of EC50 for human mGlu4 receptor to EC50 for human mGlu1 receptor

O=C(Nc1ccc(N2C(=O)c3ccccc3C2=O)c(Cl)c1)c1cocn1 showed an EC50 [1] of over 10000 nM.
Molecule O=C(Nc1ccc(N2C(=O)c3ccccc3C2=O)c(Cl)c1)c1cc2ccccc2o1 has an EC50 [1] of over 10000 nM.
In the case of Cc1ccoc1C(=O)Nc1ccc(N2C(=O)c3ccncc3C2=O)c(Cl)c1, the IC50 [2] is reported as over 30000 nM, the Activity [3] is reported as “Non-toxic” and the Stability [4] is reported as “Unstable”. It also gave an Activity [5] of under 20%, an IC50 [6] of over 30000 nM and a fold change (FC) [7] of under 2. For the same molecule, the EC50 [1] was 98.8 nM, the Kp at 0.25 h [8] was 2.81 and the clearance [9] was 382 mL/min/kg. The CLint scaled at 1 µM [10] was 167 mL/min/kg, the %max [11] was 94% and the %max [12] was 115%. The Fu [13] was 0.03, the fold change (FC) [14] was under 2 and the fold change (FC) [15] was under 2. The fold change (FC) [16] was under 2, the concentration [17] was 2520 nM and the concentration at 0.25 h [18] was 12.5 ng/mL. For the same molecule, the MRT [19] was 7.85 min, the IC50 [20] was over 30000 nM and the %max [21] was 18%. It also gave an EC50 ([22]; read-out: EC50) of over 10000 nM, an EC50 [23] of 113 nM and a half-life [24] of 5.38 min. The IC50 [25] was over 30000 nM, the fold change (FC) [26] was 10.9 and the concentration at 0.25 h [27] was 35.2 ng/mL. For the same molecule, the fold change (FC) [28] was under 2, the fold change (FC) [29] was under 2 and the Vdss [30] was 3 L/kg.
Work on O=C(Nc1ccc(N2C(=O)c3ccccc3C2=O)c(Cl)c1)c1ccc[nH]1 yielded an EC50 [1] of over 10000 nM.
With Cc1ccoc1C(=O)Nc1ccc(NC(=O)c2ccc(Cl)cc2C(=O)O)c(Cl)c1 the Drug metabolism [31] was “metabolite_detected” and the Drug metabolism [32] was “metabolite_detected”.
Cc1ccc(C(=O)Nc2ccc(N3C(=O)c4ccccc4C3=O)c(Cl)c2)o1 gave an EC50 [1] of over 10000 nM and a %max [11] of 60%.
Work on O=C(Nc1ccc(N2C(=O)c3ccccc3C2=O)c(Cl)c1)c1cnn[nH]1 yielded an EC50 [1] of over 10000 nM.
Work on Cc1ccoc1C(=O)Nc1ccc(N2C(=O)c3cccc(Cl)c3C2=O)c(Cl)c1 yielded a Ratio EC50 [33] of 34.5, an EC50 [1] of 33 nM and a %max [11] of 91%. The %max [21] was 163% and the EC50 ([22]; read-out: EC50) was 1140 nM.
In the case of O=C(Nc1ccc(N2C(=O)c3ccccc3C2=O)c(Cl)c1)c1ccno1, the EC50 [1] is reported as over 10000 nM.
CCc1ccc(C(=O)Nc2ccc(N3C(=O)c4ccccc4C3=O)c(Cl)c2)o1 showed an EC50 [1] of over 10000 nM and a %max [11] of 30%.
Molecule Cc1ccoc1C(=O)Nc1ccc(N2C(=O)c3ccc(F)cc3C2=O)c(Cl)c1 has a Ratio EC50 [33] of 29.7, an EC50 [1] of 24.1 nM and a %max [11] of 88%. For the same molecule, the %max [21] was 97%, the EC50 ([22]; read-out: EC50) was 712 nM and the EC50 ([22]; read-out: pEC50 (converted)) was 724 nM.
With O=C(Nc1ccc(N2C(=O)c3ccccc3C2=O)c(Cl)c1)C1CCCO1 (stereo unspecified) the EC50 [1] was over 10000 nM.
With Cc1ccoc1C(=O)Nc1ccc(N2C(=O)c3ccccc3C2=O)c(Cl)c1 the EC50 [1] was 97 nM and the %max [11] was 118%.
Work on CS(=O)(=O)c1ccc(C(=O)Nc2ccc(N3C(=O)c4ccccc4C3=O)c(Cl)c2)o1 yielded an EC50 [1] of over 10000 nM and a %max [11] of 35%.
With Cc1ccc2c(c1)C(=O)N(c1ccc(NC(=O)c3occc3C)cc1Cl)C2=O the Ratio EC50 [33] was 5.9, the EC50 [1] was 54.4 nM and the %max [11] was 86%. The %max [21] was 69% and the EC50 ([22]; read-out: EC50) was 323 nM.
With Cc1ccoc1C(=O)Nc1ccc(N2C(=O)c3cccc(C)c3C2=O)c(Cl)c1 the Ratio EC50 [33] was 25.5, the EC50 [1] was 24.3 nM and the %max [11] was 86%. For the same molecule, the %max [21] was 153% and the EC50 ([22]; read-out: EC50) was 620 nM.
Molecule O=C(Nc1ccc(N2C(=O)c3ccccc3C2=O)c(Cl)c1)c1ccc(C(F)(F)F)o1 has an EC50 [1] of over 10000 nM and a %max [11] of 43%.
Work on O=C(Nc1ccc(N2C(=O)c3ccccc3C2=O)c(Cl)c1)c1ccc(Br)o1 yielded an EC50 [1] of over 10000 nM and a %max [11] of 45%.

From ChEMBL document CHEMBL3627606, “Development of Novel, CNS Penetrant Positive Allosteric Modulators for the Metabotropic Glutamate Receptor Subtype 1 (mGlu1), Based on an N-(3-Chloro-4-(1,3-dioxoisoindolin-2-yl)phenyl)-3-methylfuran-2-carboxamide Scaffold, That Potentiate Wild Type and Mutant mGlu1 Receptors Found in …” (J Med Chem, 2015)
